Compound activity deposited in PubChem by several laboratories.
A selection: hits, their analogues and other compounds. The true share with any hit is near 3.8%.
NPY Y2 blocker: antagonists of human neuropeptide Y receptor Y2. P49146. NPY-Y2 expressing cells, antagonist mode. inhibition, % at 2.7 µM. 140,000 compounds, 0.99% hits. AID 793; in the data active = inhibition above about 17%
Target sequence (P49146 whole entry, looked up): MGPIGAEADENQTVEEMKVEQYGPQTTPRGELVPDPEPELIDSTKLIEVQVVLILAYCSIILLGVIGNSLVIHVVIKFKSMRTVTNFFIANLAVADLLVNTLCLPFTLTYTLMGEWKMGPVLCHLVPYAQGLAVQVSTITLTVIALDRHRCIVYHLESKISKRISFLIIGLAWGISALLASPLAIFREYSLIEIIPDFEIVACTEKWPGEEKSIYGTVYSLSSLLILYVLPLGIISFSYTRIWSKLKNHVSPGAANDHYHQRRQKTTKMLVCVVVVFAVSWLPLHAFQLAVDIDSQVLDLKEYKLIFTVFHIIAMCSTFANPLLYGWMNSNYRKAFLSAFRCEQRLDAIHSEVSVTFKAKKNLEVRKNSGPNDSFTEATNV
INS promoter inh: TRM-6 insulin promoter activity inhibition; TRM-6 cells, insulin promoter-eGFP reporter, imaging; reporter expression induced with tamoxifen; inhibition, % at 2 µM; 130,000 compounds, 0.9% hits;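 active = inhibition above the mean plus 3 SD, with well images judged a real hit on visual review, cut at about 60% in these data, passing the limit was not always enough; inconclusive = inhibition over the cutoff but images rejected on review; inactive = inhibition not above the cutoff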
NPY2 pot ag: potentiators or agonists of human neuropeptide Y receptor Y2; P49146; cells expressing NPY-Y2, potentiator/agonist read-out; activation, % at 3.6 µM; 220,000 compounds, 0.45% hits; in the data active = activation above about 27%;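 note: cells stimulated with NPY near EC25 plus isoproterenol at EC100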
RAM network inh: yeast RAM network inhibition | S. cerevisiae dse1pr::URA3 reporter, 5-FOA growth OD615, 2 d; analog-sensitive cbk1-as2 kinase mutant strain | inhibition, % at 50 µM | 190,000 compounds, 1.8% hits;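 active = inhibition above a set limit, 3 SD over mean compound inhibition, cut at about 8.4% in these data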;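 note: inhibition rescues growth on 5-FOA so higher OD means more RAM inhibition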
NPY-Y1 antag: antagonists of human neuropeptide Y receptor Y1; HEK293-CNG Y1 cells, membrane potential fluorescence; NPY at EC95, then isoproterenol; inhibition, % at 3.6 µM; 200,000 compounds, 1% hits;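 active = inhibition above the campaign mean inhibition of all tested compounds plus 3 SD, cut at about 20% in these data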
Target sequence (P25929 whole entry, looked up): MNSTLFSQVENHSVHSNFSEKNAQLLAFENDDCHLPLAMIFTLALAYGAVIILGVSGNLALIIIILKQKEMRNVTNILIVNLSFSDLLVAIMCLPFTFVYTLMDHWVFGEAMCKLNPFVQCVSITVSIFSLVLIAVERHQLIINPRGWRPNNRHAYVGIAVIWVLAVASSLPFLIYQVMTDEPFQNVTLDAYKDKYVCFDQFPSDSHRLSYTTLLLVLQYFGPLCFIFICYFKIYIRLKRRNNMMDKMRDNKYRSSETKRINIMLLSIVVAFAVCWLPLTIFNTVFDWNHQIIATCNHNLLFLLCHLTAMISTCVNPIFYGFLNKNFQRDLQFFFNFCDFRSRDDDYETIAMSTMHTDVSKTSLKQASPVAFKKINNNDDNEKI
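Material: HEK293 cells with Y1 receptor plus CNG channel; times: compound incubation 1 h at room temperature, readout 45 min post-stimulation; signal: fluorescence, membrane potential probe; read-out basis: fluorescence ratio normalized to % inhibition between controls; benchmarks: full-block control isoproterenol-only wells, zero-block control NPY plus isoproterenol wells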
NPY-Y1 PAM-ag: potentiates or activates human NPY-Y1 receptor; NPY-Y1 expressing cells, potentiator/agonist activation; 220,000 compounds, 0.37% hits; activation, % at 3.6 µM; P25929; in the data active = activation above about 33%, passing the limit was not always enough;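 note: cells stimulated with NPY at EC10 then isoproterenol at EC100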
NPY-Y1 antag ct: counter-screen for NPY-Y2 antagonists: human NPY-Y1 antagonism. shares compounds with NPY Y2 blocker. 710 compounds, 19% hits. inhibition, % at 3.6 µM. cell-based NPY-Y1 antagonism counterscreen. AID 1256; in the data active = inhibition above about 20%;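 note: cells challenged with NPY then isoproterenol with cAMP sensed through a CNG channel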
NPY2 antag conf: confirmation of human neuropeptide Y receptor Y2 antagonists | shares compounds with NPY Y2 blocker | HEK293 NPY-Y2 CNG channel, membrane potential fluorescence | inhibition, % at 2.8 µM | AID 1257 | 710 compounds, 32% hits;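 active = mean inhibition of triplicate wells above the hit cutoff set in the primary screen, cut at about 17% in these data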
Of the large screens only hits and unclear results are named; the others gave an inactive call (follow-up assays come after a bar, where shown); ! = not active in a repeat.

CC(=O)Nc1nc(-c2ccc3c(c2)CCN3S(C)(=O)=O)cs1	none (no result: NPY Y2 blocker, INS promoter inh)
CCn1c(SCC(=O)NCc2ccco2)nnc1C(C)C	NPY Y2 blocker 23 (no result: INS promoter inh) | NPY-Y1 antag ct inactive | NPY2 antag conf inactive
Cc1ccc(NC(=O)c2c(C(F)(F)F)nn(C)c2SCc2ccc(Cl)cc2)cc1C	NPY Y2 blocker 17.2, RAM network inh 11.4 (no result: INS promoter inh) | NPY-Y1 antag ct inactive | NPY2 antag conf inactive
Brc1ccc(CSc2nnc(-c3ccccn3)n2Cc2ccco2)cc1	NPY Y2 blocker 24 | NPY-Y1 antag ct inactive | NPY2 antag conf 26
Cc1ccc(-c2nn3c(C)nnc3c3ccccc23)cc1S(=O)(=O)NC(C)c1ccccc1 (stereo not given)	NPY Y2 blocker 18 | NPY-Y1 antag ct inactive | NPY2 antag conf 19
CCOC(=O)c1cnc(SCc2ccc(C)cc2)nc1N	none
Cc1cc(C(=O)Cn2nnc(-c3ccc(Cl)cc3)n2)c(C)n1CC1CCCO1 (stereo not given)	NPY Y2 blocker 20.1 (no result: INS promoter inh) | NPY-Y1 antag ct inactive | NPY2 antag conf inactive
CCCc1c(O)nc(SCC(=O)NCc2ccco2)[nH]c1=O	none (no result: NPY Y2 blocker)
COCCn1c(-c2ccc(-c3ccc([N+](=O)[O-])cc3Br)o2)nc2c1c(=O)[nH]c(=O)n2CC(C)C	none (no result: NPY Y2 blocker)
Brc1cccc(CNc2nc3ccccc3n2CCN2CCCCC2)c1	none (no result: NPY Y2 blocker, INS promoter inh, RAM network inh, NPY-Y1 antag)
CC(=O)Nc1ccc(S(=O)(=O)NCCSCc2cccc(Cl)c2)cc1	none
Cc1ccccc1OCC(O)Cn1c(=N)n(CCN2CCOCC2)c2ccccc21 (stereo not given)	NPY Y2 blocker 28, NPY-Y1 antag 30! | NPY-Y1 antag ct inactive | NPY2 antag conf inactive
O=C(Nc1ccc2c(c1)OCO2)c1nn(-c2ccccc2)c(=O)c2ccccc12	NPY Y2 blocker 17.2 | NPY-Y1 antag ct inactive | NPY2 antag conf inactive
CCCn1nnc(NC(=O)C(c2ccccc2)c2ccccc2)n1	none
CCc1cccc(CC)c1NC(=O)Cn1c(-c2ccccc2Cl)nc2ccccc21	NPY Y2 blocker 23.6 | NPY-Y1 antag ct inactive | NPY2 antag conf inactive
COC(=O)c1ccc(OC)c(CSc2nnc(COc3ccc(Cl)cc3)o2)c1	NPY Y2 blocker 26.8, RAM network inh 9.7 | NPY-Y1 antag ct 24.7 | NPY2 antag conf 19.1
Cc1ccc2c(c1)C(c1ccccc1)C(=O)O2 (stereo not given)	none (no result: NPY Y2 blocker, INS promoter inh, RAM network inh, NPY-Y1 antag)
Cc1cccc(NC(=S)N(CCN(C)C)Cc2cc3cc(C)cc(C)c3[nH]c2=O)c1	NPY Y2 blocker 19 | NPY-Y1 antag ct inactive | NPY2 antag conf 27
Cc1nn(-c2ccccc2)c2c1C(c1ccc(O)c(O)c1)N1C(=N2)C(Nc2ccccc2)=Nc2ccccc21 (stereo not given)	none
CCOC(=O)CC1=NN(c2ccccc2)C(=O)/C1=C\c1ccc(OC)cc1OC	none
c1coc(CNc2nc(N3CCCCC3)nc3ccccc23)c1	NPY Y2 blocker 26.4 | NPY-Y1 antag ct inactive | NPY2 antag conf inactive
c1csc(C(c2nnnn2C2CCCC2)N2CCOCC2)c1 (stereo not given)	none
CCOC(=O)C1=NN(c2ccccc2)C2(S1)SC(C(C)=O)=C(C)N2c1ccccc1 (stereo not given)	none
CC(N=C1CC(C)(C)CC(=O)/C1=C(/O)CCCN1C(=O)c2ccccc2C1=O)C(=O)O (stereo not given)	none (no result: NPY Y2 blocker)
CCC(C)N(C(=O)COC(=O)/C=C/c1ccc(O)c(OC)c1)C1CCS(=O)(=O)C1 (stereo not given)	NPY Y2 blocker 18.3 | NPY-Y1 antag ct inactive | NPY2 antag conf inactive
O=C(COC(=O)/C=C/c1ccc(Cl)cc1)Nc1ccccc1-c1ccccc1	NPY Y2 blocker 22.1, RAM network inh 8.7 (no result: INS promoter inh) | NPY-Y1 antag ct inactive | NPY2 antag conf 17.2
Cc1ccc(C(=O)NC2c3ccccc3-c3ccccc32)cc1	NPY Y2 blocker 19.1 | NPY-Y1 antag ct inactive | NPY2 antag conf inactive
O=C1CC(Cc2ccccc2)C(=O)N1c1ccccn1 (stereo not given)	none (no result: NPY Y2 blocker, INS promoter inh, RAM network inh, NPY-Y1 antag)
Cc1ccc(S(=O)(=O)N2CCC(=O)N(C(CO)Cc3ccccc3)CC2)cc1 (stereo not given)	none
Cn1nc(/C=C/c2ccccc2)ccc1=O	none (no result: NPY Y2 blocker)
COc1cc(/C=C2\C(=O)N(c3ccc(NC(C)=O)cc3)N=C2c2ccccc2)ccc1O	none (no result: NPY Y2 blocker, INS promoter inh)
Cc1ccc(-c2nnc(/C=C/c3ccccc3)o2)cc1	NPY Y2 blocker 20.0 | NPY-Y1 antag ct inactive | NPY2 antag conf inactive
CCOc1ccc(/C=N/OCC(=O)Nc2cc(C)on2)cc1	none
CCCCCCCN1N=C(C)C(C(=O)c2ccccc2)C1=O (stereo not given)	none
O=C(Cc1c(Cl)cccc1Cl)OCC(=O)N1CCN(C(=O)c2ccco2)CC1	none (no result: NPY Y2 blocker, INS promoter inh)
CCn1cc(CN(C)S(=O)(=O)c2ccc3ccccc3c2)c(C)n1	NPY Y2 blocker 24.6 | NPY-Y1 antag ct inactive | NPY2 antag conf inactive
CC(C)C(OC(=O)CN1C(=O)COc2ccccc21)C(=O)NC1CCCC1 (stereo not given)	NPY Y2 blocker 18.2 (no result: INS promoter inh) | NPY-Y1 antag ct inactive | NPY2 antag conf inactive
CCN(CC)S(=O)(=O)c1cccc(C(=O)NCCCn2ccnc2)c1	none (no result: NPY Y2 blocker, INS promoter inh, RAM network inh, NPY-Y1 antag)
CN(Cc1ccccc1)C(=O)c1ccco1	none (no result: NPY Y2 blocker)
Cc1nc2c3ccccc3nc(SCC(=O)c3ccc(Cl)cc3)n2n1	NPY Y2 blocker 27.2 | NPY-Y1 antag ct 21.4 | NPY2 antag conf inactive
O=C(c1cc(-c2cccs2)on1)N1CCc2ccccc2C1	NPY Y2 blocker 29 | NPY-Y1 antag ct inactive | NPY2 antag conf inactive
CC12CN3CC(C)(CN(C1)C3c1ccc(F)cc1)C2 (stereo not given)	none (no result: NPY Y2 blocker)
Cc1n[nH]c(=S)n1/N=C/c1ccccc1OCc1ccc(Cl)cc1Cl	NPY Y2 blocker 17.2 | NPY-Y1 antag ct 27.4 | NPY2 antag conf 54.3
CCOc1ccc(Oc2c(/C=N/NC(C)=O)c(C)nn2-c2ccccc2)cc1	NPY Y2 blocker 32 | NPY-Y1 antag ct inactive | NPY2 antag conf 31
Cc1ccccc1/C=C/c1nc2ccccc2c(=O)n1CCc1ccccc1	NPY Y2 blocker 23 (no result: INS promoter inh) | NPY-Y1 antag ct inactive | NPY2 antag conf 29
COc1ccc(CCNC(=O)CSc2nc(O)c(CC(C)C)c(=O)[nH]2)cc1OC	NPY Y2 blocker 17 | NPY-Y1 antag ct inactive | NPY2 antag conf inactive
Cc1ccc(C(=O)NC(=S)Nc2ccc(Oc3ccc(Cl)cc3)cc2)cc1	none
O=C1CC(Sc2ccc(Cl)cc2)C(=O)N1c1ccc2c(c1)OCCO2 (stereo not given)	none (no result: NPY Y2 blocker, INS promoter inh, RAM network inh, NPY-Y1 antag)
c1ccc(CSc2nnc(-c3cccs3)n2Cc2ccco2)cc1	NPY Y2 blocker 19 | NPY-Y1 antag ct inactive | NPY2 antag conf inactive
CCC(C)(C)n1nnnc1C(c1ccc(OC)c(OC)c1)N1CCN(c2ccccc2)CC1 (stereo not given)	none
COCCN(C(=O)Cn1nnc2ccccc21)C(C(=O)NC1CCCCC1)c1ccc(OC)cc1OC (stereo not given)	NPY Y2 blocker 19.4 | NPY-Y1 antag ct inactive | NPY2 antag conf inactive
O=P(CCCCCCCCCP(=O)(c1ccccc1)c1ccccc1)(c1ccccc1)c1ccccc1	NPY Y2 blocker 18 | NPY-Y1 antag ct inactive | NPY2 antag conf 111
